The source of these data is PMC5677758 (Journal of the American Chemical Society, 2017).

This assay deals with T1, GBA3 (Homo sapiens, UniProt Q9H227).
T1 sequence (Q9H227 1-469): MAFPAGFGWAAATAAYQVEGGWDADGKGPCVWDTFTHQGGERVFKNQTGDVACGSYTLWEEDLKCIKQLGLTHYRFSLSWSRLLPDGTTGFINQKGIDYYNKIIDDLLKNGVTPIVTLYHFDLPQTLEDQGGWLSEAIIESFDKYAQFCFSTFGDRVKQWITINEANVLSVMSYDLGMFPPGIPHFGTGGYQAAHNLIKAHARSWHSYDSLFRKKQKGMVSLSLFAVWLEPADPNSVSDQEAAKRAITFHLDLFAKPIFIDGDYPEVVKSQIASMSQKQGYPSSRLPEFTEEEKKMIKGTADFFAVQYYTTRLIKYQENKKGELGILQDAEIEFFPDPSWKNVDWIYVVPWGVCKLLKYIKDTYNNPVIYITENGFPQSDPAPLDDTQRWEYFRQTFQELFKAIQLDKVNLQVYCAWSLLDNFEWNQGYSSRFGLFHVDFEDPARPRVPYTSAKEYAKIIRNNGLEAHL
Nature of the assay: GBA3 in vitro assay, homogenates of HEK293T overexpressing GBA3. It is filed as biochemical. The method, boiled down:
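Lysate from HEK293T cells stably overexpressing human GBA3 was pretreated 30 min with 1 mM conduritol β epoxide to block GBA1. Assay in 100 mM Hepes pH 7.0 with 0.1% BSA for 1 h, with 0.05–5 mM 4MU-β-D-glucopyranoside plus inhibitor and no inhibitor preincubation. […] Duplicates; Ki from curve fit.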

As for `CCCCN1C[C@H](O)[C@@H](O)[C@H](O)[C@H]1CO` [compound 1, N-butyldeoxynojirimycin], the Ki was over 1 mM.
